BB579 growth dn: growth inhibitors of yeast BB579 in restrictive medium, primary screen, yeast lifespan-shortening project, S. cerevisiae; AID 804, 2007; OD615, 48 h; inhibition, % at 10 µM; hit rate 0.51% among 140,000;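 active means inhibition above a set limit, 3 SD over the mean compound inhibition, cut at about 44% in these data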
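controls = amphotericin B 10 µg/mL, positive | assay system = DeaD yeast strain BB579 | schedule = 48 h compound exposure at 30 °C after 4 h preincubation | detection = OD615 turbidity measurement | medium = restrictive CSMM-D medium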
INS promoter inh: inhibitors of insulin promoter-driven GFP, primary screen, imaging, TRM-6 cells, eGFP reporter, cell count | hit rate 0.9% among 130,000 | inhibition, % at 2 µM | reporter expression induced with tamoxifen;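 active means inhibition above the mean plus 3 SD, with well images judged a real hit on visual review, cut at about 60% in these data, passing the limit was not always enough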
Ins promoter up: insulin promoter activators in MIN6 cells, imaging, high-content screening, mouse beta cells; MIN6 insulin promoter-GFP reporter; stronger effect = higher value; z-score at 5 µM; hit rate 0.3% among 190,000; AID 1625, 2009;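 active means z-score above 3 at 5 µM with at least 500 cells counted in the well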
Yeast life ext: compounds extending yeast replicative lifespan, primary screen, S. cerevisiae, OD615. AID 775, 2007. inhibition of the nicotinamide effect, % at 10 µM. S. cerevisiae growth with nicotinamide; deaD strain in restrictive glucose medium. hit rate 0.68% among 130,000;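 active means inhibition above a set limit, placed 3 SD over the median of all compounds, cut at about 26% in these data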;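 further: 0% = nicotinamide-treated wells and 100% = cells grown without nicotinamide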
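Test system: DeaD-strain S. cerevisiae / Buffer or medium: restrictive glucose medium / Also added: nicotinamide 1.5 mM / Doses: one concentration, 10 µM, DMSO 0.25% / Schedule: 48 h at 30 °C / Signal: OD615 measurement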
RAM network inh: inhibitors of the yeast RAM network, primary screen, dse1pr::URA3 reporter, 5-FOA selection | AID 868, 2007 | hit rate 1.8% among 190,000 | inhibition, % at 50 µM | S. cerevisiae dse1pr::URA3 reporter, 5-FOA growth OD615, 2 d; analog-sensitive cbk1-as2 kinase mutant strain;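 active means inhibition above a set limit, 3 SD over mean compound inhibition, cut at about 8.4% in these data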;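 further: 0% = DMSO-only wells with no growth and 100% = 10 µM 1-NA-PP1 full growth; inhibition rescues growth on 5-FOA so higher OD means more RAM inhibition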
Active calls of the source: *; . = not tested or not shown. Shown are actives, neighbours in structure and some others; about 3.1% of the full set was active somewhere.

SMILES	BB579 growth dn	INS promoter inh	Ins promoter up	Yeast life ext	RAM network inh
CCN(CC)C(=O)c1ccc2nc(-c3ccccc3)c(-c3ccccc3)nc2c1	-54.0	66.7*	1.64	-3.3	1.2
Cc1cccc(-c2nnc3n2N=C(c2ccccc2)CS3)c1	-12.4	.	-0.22	-14.5	0.9
Cc1ccc(O)c(C(=O)c2cc(C#N)c(=O)n(CC3CCCO3)c2)c1 (configuration not stated)	-38.2	-44.7	-0.17	-3.1	0.3
O=C1CC(N2CCCc3ccccc32)C(=O)N1c1ccccc1Cl (configuration not stated)	-26.8	53.3	.	.	2.4
COc1ccc(/C=N/NC(=O)c2nc(-c3ccccc3)cc(-c3ccccc3)n2)cc1OC	-16.7	.	1.79	-1.7	10.2*
N=c1n(Cc2ccc(Cl)cc2)c2ccccc2n1CC(O)COc1ccccc1 (configuration not stated)	.	.	-1.38	.	-1.3
O=C(NNC(=S)NC(=O)c1cccs1)c1ccc(NC(=O)c2ccccc2)cc1	-26.3	28.6	-0.73	0.6	3.4
C/C(=N/O)c1ccccn1	.	.	0.48	.	1.4
CCCc1nnc(NC(=O)CCC(=O)NCCc2ccc(OC)c(OC)c2)s1	4.6	14.8	1.1	-0.7	0.4
S=c1[nH]nc(Cn2cnc3ccccc32)n1-c1ccccc1	.	27.3	-0.28	.	1.3
Cc1cccc(/C=C/C(=O)c2cc(Br)ccc(=O)c2O)c1	94.8*	-17.1	0.19	-14.3	2.4
COc1ccc(-n2c(SCC(N)=O)nnc2-c2ccc(NS(=O)(=O)c3ccc(C)cc3)cc2)cc1	-13.8	-1.8	0.63	-4.5	4.9
Cc1ccc(NC(=O)C2(c3cccs3)CCOCC2)cc1C	-13.3	23.3	0.59	2.0	2.8
COCCCNC(=O)c1c(N)n(-c2ccc(S(N)(=O)=O)cc2)c2nc3ccccc3nc12	-34.6	3.9	0.42	-8.5	6.7
CCC(NC(=O)COc1ccc([N+](=O)[O-])cc1)c1ccccc1 (configuration not stated)	.	66.7*	-0.24	.	-0.7
O=C(COC(=O)c1cc(S(=O)(=O)N2CCOCC2)ccc1O)NCC1CCCO1 (configuration not stated)	-34.5	57.1	3.77*	-14.5	2.1
CCOc1cc(N2CCOCC2)c(OCC)cc1NC(=O)c1ccc(OCc2c(C)noc2C)c(OC)c1	-54.4	-9.7	-0.49	1.8	8.7*
O=C(CC1SC(=Nc2ccc3c(c2)OCCO3)NC1=O)Nc1ccc(F)cc1F (configuration not stated)	.	.	-1.15	.	.
O=C1NC(=O)/C(=C\c2ccsc2)N1	.	72.2*	0.36	.	1.9
Cc1ccc(/C=c2\sc3nc(-c4cccs4)nn3c2=O)o1	-10.4	13.2	0.07	8.5	9.0*
O=C(CCC(=O)OCC(=O)c1ccc(-c2ccccc2)cc1)Nc1cccc2cccnc12	-54.9	-15.4	1.52	-17.9	10.4*
CN(C)c1nc(NC(C)(C)C)nc(SCC(=O)Nc2ccccc2)n1	.	80.5*	-0.07	.	2.4
Cn1c(=O)c(=O)n(C)c2cc(S(=O)(=O)N3CCN(Cc4ccccc4)CC3)ccc21	-16.7	.	-0.17	87.9*	0.8
Cc1cc(C)nc(N(C#N)S(=O)(=O)c2ccccc2)n1	-8.0	81.8*	0.51	-12.9	-0.1
CCOc1ccc(N2C(=O)/C(=C/c3cccs3)N(C)C2=S)cc1	-26.6	0.0	0.01	-1.3	1.2
SMILES	BB579 growth dn	INS promoter inh	Ins promoter up	Yeast life ext	RAM network inh
C/C(=N\NC(=O)c1ccc([N+](=O)[O-])c(C)c1)c1ccccc1Cl	-55.4	44.8	-0.02	-0.6	2.9
COC(=O)CS(=O)(=O)c1nnc([C@H](Cc2ccccc2)NC(=O)OC(C)(C)C)o1	-47.4	70.3*	-0.08	-7.7	1.8
CCCCNC(=O)NC1CCCC1	-8.5	-9.7	.	19.5	1.2
Cc1ccc(NC(=O)CSc2nn(-c3ccc(Cl)cc3)c(=S)s2)cc1S(=O)(=O)N(C)C	-0.2	22.2	0.69	1.3	11.2*
COc1ccc(N2CC(NC(=O)NCC(C)C)CC2=O)cc1 (configuration not stated)	-23.8	-60.0	0.06	4.0	1.2
COc1ccccc1Nc1ncc(-c2cccs2)s1	-37.6	.	-0.51	-11.4	9.9*
Cn1c(=O)c(Nc2ccc(Cl)cc2)c2c3c(cccc31)C(=O)c1ccccc1-2	.	.	15.1*	.	2.7
CCOC(=O)C(C)(C)N(Cc1ccccc1C)S(=O)(=O)c1ccc(Cl)c([N+](=O)[O-])c1	-57.9	7.1	-0.17	13.7	9.3*
COc1ccc(N(CC(=O)Nc2ccccc2C(=O)O)S(=O)(=O)c2ccc(C)c([N+](=O)[O-])c2)cc1	.	.	0.19	.	5.4
COCCCNC(=O)c1c(N)n(/N=C/c2cccnc2)c2nc3ccccc3nc12	-35.7	-12.5	-3.07	-18.7	10.8*
CC(=O)c1ccc(NC(=O)C2Cc3ccccc3CN2C(=O)c2ccccc2)cc1 (configuration not stated)	-19.0	.	0.13	2.5	1.4
Cc1noc(NC(=O)c2cccc(Cl)c2Cl)c1C#N	.	-40.0	0.55	.	1.2
CC1(C)CCCC2=C1CC1C(=O)N(N)C(=O)C1C2 (configuration not stated)	.	.	0.15	.	.
O=C(NCc1ccc2c(c1)OCO2)c1ccc(COc2cc(Cl)ccc2Cl)o1	-41.8	.	0.02	-4.1	9.4*
Cc1cc(/C=C2/NC(=O)N(Cc3ccccc3F)C2=O)c(C)n1C	-54.5	17.2	-0.01	26.7*	1.2
Cn1nc(C(F)(F)F)c(/C=N/OC(=O)c2ccccc2)c1Sc1ccc(Cl)cc1	-53.5	.	0.36	-10.6	10.4*
CCN(CC)c1ccc(C(=O)O)cc1	-13.6	.	0.11	2.5	1.2
COc1ccc(C(=O)NCC(=O)NCCc2c[nH]c3ccccc23)cc1OC	.	.	0.27	.	0.9
S=C(N/N=C1\C2CN3CCN(C2)CC1(c1ccccc1)C3)Nc1ccccc1	-32.1	-50.0	0.11	-2.1	-0.9
O=C(COC(=O)c1cc(S(=O)(=O)N2CCCC2)ccc1O)Nc1ccc(S(=O)(=O)N2CCOCC2)cc1	.	.	-0.13	.	.
O=C(O)c1ccc(N(c2ccccc2)c2ccccc2)cc1	44.4*	-500.0	.	.	2.0
CCOC(=O)C(C)c1c(C(=O)c2ccc(C)nc2)c2ccccc2n1C (configuration not stated)	.	.	0.02	.	.
CC1CN(c2ccccc2)CCN1Cc1nc(Cc2ccccc2)no1 (configuration not stated)	.	-78.6	0.41	.	-0.4
CCOC(=O)CCc1c(C)n[nH]c1C	.	-26.7	-0.64	.	0.9
CC(Sc1ccsc1[N+](=O)[O-])C(=O)N1CCN(c2ccccn2)CC1 (configuration not stated)	.	-45.0	0.09	.	-0.1
c1ccc(SCCOCCn2cncn2)cc1	-2.9	44.2	.	-0.5	0.4
COC(=O)Nc1sc2c(c1C(=O)NC1CC1)CCCCCC2	-7.1	-50.0	.	-3.0	0.6
COc1ccccc1NC(=O)COC(=O)C1CC2C=CC1C2 (configuration not stated)	.	-66.7	3.01*	.	1.4
COc1ccc(-c2nnc(N)s2)cc1	-4.9	75.0*	-0.64	-9.5	2.8
Cc1ccc(/C=C/C(=O)c2cc(Br)ccc2OC(=O)c2ccco2)cc1	-41.4	-30.4	0.42	-7.4	11.0*

Screens from PubChem BioAssay.
